Bioassay records (PubChem BioAssay)
This is one part of a sample in which hits are shown more often than they occur.
ROMK mod = ROMK potassium channel modulators, primary screen, cell-based, thallium flux, MLSMR library; ATP-sensitive inward rectifier potassium channel 1 (Homo sapiens), P48048; Tet-inducible ROMK, thallium flux fluorescence; actives lie on both sides; B-score at 10 µM; actives 2% (n = 130,000);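 active = signal ratio slope over the read window, or its plate-corrected B-score, at least 3 SD from the plate mean, either direction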;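 note: B-score of the F/F0 ratio slope over 7 to 12 s after thallium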
Target sequence (P48048 whole entry, looked up): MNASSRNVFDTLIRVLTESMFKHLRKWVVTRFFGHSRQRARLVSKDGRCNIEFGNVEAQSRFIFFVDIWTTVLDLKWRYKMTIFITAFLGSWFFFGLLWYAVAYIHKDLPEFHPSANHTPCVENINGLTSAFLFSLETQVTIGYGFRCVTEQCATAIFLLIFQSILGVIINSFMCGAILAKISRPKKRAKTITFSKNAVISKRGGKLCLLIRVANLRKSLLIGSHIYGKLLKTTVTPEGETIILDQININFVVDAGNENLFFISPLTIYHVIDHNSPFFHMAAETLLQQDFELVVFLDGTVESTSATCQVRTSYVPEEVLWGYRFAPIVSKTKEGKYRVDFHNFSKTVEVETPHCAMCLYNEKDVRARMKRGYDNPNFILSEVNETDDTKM
Biofilm kill mix = clotrimazole potentiators killing C. albicans biofilm, primary screen, 4-compound mixtures; inhibition, % at 7.6 µM; actives 0.02% (n = 120,000); AID 1242, 2008; C. albicans biofilm persisters + clotrimazole, fluorescence viability; primary screen in compound mixtures of four per well;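 note: compounds exposed to preformed 24 h biofilms for 48 h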
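System: C. albicans CAF4-2 wild-type biofilms; Medium: RPMI/MOPS medium, pH 7.0; Reagent: Clotrimazole, 50 µg/mL; Times: biofilm formation 24 h, compound exposure 48 h, 37 °C; Detection: 2-h Alamar Blue fluorescence, 535/590 nm excitation/emission; Evaluation: percent inhibition of biofilm viability.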
Hits are given with their value; 0 = inactive; - = no result shown.

SMILES	ROMK mod	Biofilm kill mix
Cc1sc2nc[nH]c(=S)c2c1-c1ccccc1	6.4	0
O=C1S/C(=C\c2ccc(O)c([N+](=O)[O-])c2)C(=O)N1c1ccccc1Cl	-3.6	0
CC(C)S(=O)(=O)c1nsc2nc(=O)c(/C=C3\C=Nc4ccccc43)c(N)n12	0	0
Cc1c(NC(=S)NNC(=O)CCC(=O)O)c(=O)n(-c2ccccc2)n1C	-	0
CCNC(=S)N/N=C/c1cccc(OCc2c(F)cccc2Cl)c1	-	0
CCOC(=O)C1(CCCc2ccccc2)CCN(CC(O)CO)CC1 (configuration not stated)	0	0
COc1ccc(C(=O)Nc2cccc(-c3cc4ccccc4oc3=O)c2)cc1[N+](=O)[O-]	-	0
CC(C)CSC1=NSC2=NC(=O)/C(=C\c3ccccc3)C(=N)N12	1.84	0
CCN(CC(=O)NC(C)C)C(=O)Cc1ccc(C)c(C)c1	0	0
O=[N+]([O-])c1cn(-c2nc(-c3ccco3)cc(C(F)(F)F)n2)cn1	0	-
C/C(=N\NC(N)=S)c1ccccc1	0	0
CCC(=O)N1CCc2cc(S(=O)(=O)N3CCc4ccccc4C3)ccc21	0	-
N#CC1=C(SCc2ccccc2)NC(=O)CC1c1ccc(O)cc1 (configuration not stated)	0	-
Cc1cc(NC(=O)CS(=O)(=O)Cc2ccccc2)no1	0	0
COC(=O)c1cc(NS(=O)(=O)c2ccc(C)c3ccccc23)ccc1N1CCOCC1	0	0
O=C(/C=C/c1ccc(N2CCC(c3ccccc3)=N2)cc1)c1ccccc1	-4.36	0
O=c1[nH][nH]c(=S)n1-c1ccccc1C(F)(F)F	0	0
CCOC(=O)c1c(CSC(=N)N)n(C)c2cc(Br)c(OC(C)=O)cc12	-	0
O=[N+]([O-])c1ccc(O)c(/C=N/NC(=S)Nc2ccc(Cl)cc2Cl)c1	2.9	0
Cc1ccc(NC(=O)c2ccccc2NS(=O)(=O)c2ccc(Cl)s2)cc1S(=O)(=O)N1CCOCC1	-3.1	0
Cc1cc(-c2csc3nc[nH]c(=S)c23)cc(C)c1C	5.2	0
CCOC(=O)C1(Cc2ccc(Cl)cc2)CCN(C(=O)c2sc(C)nc2C)CC1	0	0
CN(C)CC/C=C1/c2cc(F)ccc2CSc2ccc(F)cc21	0	0
S=c1[nH]cnc2scc(-c3ccc(Br)cc3)c12	0	0
c1ccc(CN2CCN(c3ncnc4c3[nH]c3ccccc34)CC2)cc1	-3.7	-
SMILES	ROMK mod	Biofilm kill mix
CC(O)CNc1nc2ccccc2n1CC(=O)NCC(F)(F)F (configuration not stated)	0	0
Oc1ccc2ccccc2c1CN1CCCC1	0	0
Cc1cc(CCN2CCC(=O)NC2=O)ccc1OC(C)C	0	-
OCc1cn(-c2ccccc2)nc1-c1ccc(-c2nn(-c3ccccc3)cc2CO)cc1	0	-
Cc1ccc(-c2csc3nc[nH]c(=S)c23)cc1	10	0
O=C(NNC(=S)Nc1ccccc1C(F)(F)F)C1CC1	0	0
CC(C)CCn1c(=O)c2ccccc2n2c(CN3C(=O)NC4(CCC(C)CC4)C3=O)nnc12 (configuration not stated)	4.03	-
Nc1nc2ccccc2n1CCOc1ccccc1Cl	-3.9	-
O=C(Nc1nc(-c2cccs2)cs1)c1cc2ccccc2oc1=O	1.6	-
O=C(C1CCCN(S(=O)(=O)c2cccc3nsnc23)C1)N1CC=C(c2ccccc2)CC1 (configuration not stated)	-4.34	-
O=C(NC(=S)Nc1cccc(C(F)(F)F)c1)c1csnn1	8.78	0
NC(=O)C(=O)NCCCN1CCOCC1	-	0
Cc1cccc(C)c1NC(=S)NCc1ccncc1	-	0
Cc1sc2nc(-c3ccccn3)[nH]c(=O)c2c1-c1ccccc1	0	0
CN(C)c1ccc(/C=C/c2ccc3c4ccccc4ccc3[n+]2-c2ccccc2)cc1	0	0
CC(=O)Nc1ccc(OCC(O)CN2CCN(Cc3ccccc3)CC2)cc1 (configuration not stated)	0	-
CCN(CC)c1ccc(CNCc2cccs2)cc1	0	0
CCOc1ccc(N/C(=N/c2nc(C)cc(C)n2)NC(C)=O)cc1	-	0
CC(C)Cn1nc(NC(=O)c2cccs2)c2cc3ccccc3nc21	-	0
CN(C)c1ccc(/C=N/N=C(N)N)cc1[N+](=O)[O-]	-	0
C=CCN(C)CC/C=C1\c2ccccc2CSc2ccccc21	0	0
C=CCOC(=O)C1=C(C)NC(=S)C(C#N)(CC=C)C1c1ccccc1Cl (configuration not stated)	-	0
CC(=O)c1cc(-c2ccc(F)cc2)n(CCC(=O)Nc2cccc(C)n2)c1C	0	0
CCOC(=O)CSc1nc2sc3c(c2c(=O)n1C1CCCCC1)CCN(C)C3	-3.52	0
COc1ccc(N2C(=O)[C@@H]3[C@H](C2=O)[C@H]2c4ccccc4C=CN2[C@@H]3C(C)=O)cc1	-3.56	0
CC(NC(=O)Nc1nnc(C(F)(F)F)s1)(C(F)(F)F)C(F)(F)F	-3.5	-
Cc1nc(-c2cn[nH]c2-c2ccc(O)cc2O)cs1	-3.09	0
